From PubChem
OX1R antag-1: human HCRTR1 antagonism; 0.43% of 330,000 active; inhibition, % at 5 µM; O43613; CHO/OX1R cells, Fluo-8 calcium fluorescence, orexin A; AID 434989;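 active means inhibition above its plate's threshold, mean inhibition of all tested compounds on the plate plus 3 SD, cut at about 37% in these data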
TAAR1 antag: antagonists of human TAAR1. Q96RJ0. CHO RD-HGA16 TAAR1, Fluo-8 calcium fluorescence, antagonist. inhibition, % at 3 µM. 1.5% of 360,000 active;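 active means inhibition above a per-plate cutoff, the mean inhibition of test compounds on that plate plus 3 SD, cut at about 49% in these data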
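Assay system: RD-HGA16 CHO cells with stable hTAAR1 and Gα16 / Reagent: EC80 β-phenethylamine stimulus / Doses: 3 µM, single point / Timing: dye loading 75 min at 37 °C, then 30 min room temperature / Measured by: Fluo-8 intracellular calcium dye fluorescence, real-time kinetic reads / Controls: vehicle wells and EC80 agonist wells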
TAAR1 ag: human TAAR1 agonism; CHO RD-HGA16 TAAR1, Fluo-8 calcium fluorescence; vehicle wells 0%, saturating PEA agonist 100%; activation, % at 3 µM; 0.99% of 360,000 active; AID 624467;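 active means activation above the mean activation of all test compounds in the run plus 3 SD, cut at about 38% in these data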
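System: CHO-derived RD-HGA16 cells with stable Gα16 and human TAAR1 / Times: 17-24 h plating, Fluo-8 75 min 37 °C, 30 min RT / Technique: calcium-sensitive Fluo-8 signal, excitation 470-495, emission 515-575 nm / Measure: % activation relative to PEA EC100 response / Benchmarks: DMSO and PEA EC100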
GPR7 antagonist: human neuropeptides B/W receptor 1 antagonism | AID 1861 | 1.1% of 290,000 active | P48145 | inhibition, % at 4.4 µM | GPR7-expressing cells, fluorescence antagonist assay; in the data active means inhibition above about 16%, passing the limit was not always enough;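 further: cells stimulated with the agonist NPW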
Target sequence (P48145 whole entry, looked up): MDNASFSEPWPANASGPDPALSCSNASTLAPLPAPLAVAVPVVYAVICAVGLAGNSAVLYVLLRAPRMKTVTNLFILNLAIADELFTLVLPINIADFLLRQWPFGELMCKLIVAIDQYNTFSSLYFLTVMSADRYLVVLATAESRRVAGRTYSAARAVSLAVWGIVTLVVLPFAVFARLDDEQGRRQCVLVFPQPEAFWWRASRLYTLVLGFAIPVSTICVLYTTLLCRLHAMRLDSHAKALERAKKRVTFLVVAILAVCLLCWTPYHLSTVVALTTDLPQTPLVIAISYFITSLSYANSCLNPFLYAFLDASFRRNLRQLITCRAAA
CHO parental Ca: counter-screen for OX1R antagonists: effect in parental CHO cells; 0.63% of 330,000 active; inhibition, % at 5.6 µM; parental CHO-K1, ATP-induced calcium, Fluo-8 fluorescence;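 active means inhibition above that plate's mean sample inhibition plus 3 SD, cut at about 26% in these data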
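material = parental CHO cells | also added = ATP as calcium-mobilizing challenge | dosing = single point at 5.6 µM | detection = intracellular calcium via Fluo-8 no-wash fluorescent dye | read-out = % inhibition | benchmarks = low control ATP plus DMSO, high control DMSO only | repeats = one well per compound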
OX1R antag-2: blocks the human orexin 1 receptor | OX1R-expressing cells, FRET antagonist read-out | inhibition, % at 6.6 µM | 1.8% of 330,000 active; in the data active means inhibition mostly above about 38%, no sharp cut-off; inactive means mostly below about 40%
Of the large screens only hits and unclear results are named; the others gave an inactive call. In the library only some 4.5% were active in any assay of this set; here they are far more common.

CC(=O)c1ccc(NC(=S)Nc2ccc(Br)c(Cl)c2)cc1	none
NC(=O)c1ccsc1NC(=O)c1ccc([N+](=O)[O-])o1	OX1R antag-2 34 (no result: GPR7 antagonist)
O=C(NNS(=O)(=O)c1ccc(F)cc1F)C1Cc2c(ccc3ccccc23)O1 (centres undefined)	OX1R antag-1 51, CHO parental Ca 42
O=C(Nc1ccc([N+](=O)[O-])c(NC(=O)c2cccnc2)c1)c1cccnc1	none (no result: GPR7 antagonist)
Nc1ccc(-c2nc3ccc(N)cc3o2)cc1	none
CCN(CC)CCNc1c(C)cc(CO)c(Cl)c1C	none (no result: OX1R antag-1, GPR7 antagonist, CHO parental Ca, OX1R antag-2)
O=C(OCn1ncc(Cl)c(Cl)c1=O)c1cccc(C(F)(F)F)c1	OX1R antag-1 52, CHO parental Ca 81 (no result: TAAR1 antag, TAAR1 ag)
COCC1CCN(C(=O)c2cc(COc3ccccc3SC)on2)C1 (centres undefined)	none
Cc1ccc(S(=O)(=O)N2CCC[C@H]2C(=O)Nc2ccccc2Cl)cc1	OX1R antag-2 61 (no result: GPR7 antagonist)
Cc1ccc(-c2csc(NC(=O)C3=NN(c4ccccc4)C(=O)CC3)n2)cc1	TAAR1 antag 52
COc1ccc(/C(C)=N/NC(=O)c2cc(C)[nH]n2)c(OC)c1	none
CCn1c2ccccc2c2cc(NC(=O)COc3ccc(OC)cc3)ccc21	none
C[C@@H]1CN([C@H](C)CO)C(=O)CCCn2nncc2CO[C@H]1CN(C)Cc1cccc(O)c1	none (no result: OX1R antag-1, GPR7 antagonist, CHO parental Ca, OX1R antag-2)
O=C(NCc1nc2ccccc2[nH]1)C1=C[C@H](c2csc3ccccc23)C[C@H](OCc2ccc(CO)cc2)O1	TAAR1 antag 49 (no result: GPR7 antagonist)
COc1ccc(CC(=O)Nc2cccc(-c3nnc(-c4cccc(C)c4)o3)c2)cc1OC	OX1R antag-1 88.6, TAAR1 antag 78.4, CHO parental Ca 94.3, OX1R antag-2 110.2
O=C(Nc1ccc(F)cc1)C1CCCN1S(=O)(=O)c1cccc2nsnc12 (centres undefined)	OX1R antag-2 75
O=C(NCCCN1CCN(Cc2ccccc2)CC1)C1CCN(S(=O)(=O)N2CCC3(CC2)OCCO3)CC1	none
O=C(C[n+]1ccccc1)N/N=C/c1cc(Br)cc(Br)c1O	OX1R antag-2 29 (no result: TAAR1 antag, TAAR1 ag)
O=C1CCCCCN1C(=O)c1ccccc1	none (no result: OX1R antag-1, GPR7 antagonist, CHO parental Ca, OX1R antag-2)
CCOC(=O)N1CCN(C2=C(NS(=O)(=O)c3ccccc3)C(=O)c3ccccc3C2=O)CC1	OX1R antag-2 68
O=C(N/N=C/c1cc(Cl)cc([N+](=O)[O-])c1O)c1ccc2c(c1)OCO2	OX1R antag-2 56
CCOC(=O)N1CCN(C2=C(NS(=O)(=O)c3ccc(Br)cc3)C(=O)c3ccccc3C2=O)CC1	none (no result: OX1R antag-1, GPR7 antagonist, CHO parental Ca, OX1R antag-2)
Cc1csc(NC(=O)CCc2c(C)nc3cc(-c4ccc(Cl)cc4)nn3c2C)n1	none
O=C(NC1CCCC1)C(c1cccnc1)N(CCc1ccccc1)C(=O)c1ccco1 (centres undefined)	OX1R antag-2 57
CC(=O)Oc1ccc(/C=N/NC(=O)c2ccc(N(C)S(=O)(=O)c3ccccc3)cc2)cc1	TAAR1 antag 55
COc1ccc(S(=O)(=O)Nc2ccccc2-c2nnn(CC(=O)Nc3ccccc3OC)n2)cc1	CHO parental Ca 44, OX1R antag-2 60
Cc1ccc(NC(=O)NCCN2CCCCC2)cc1	none
CC(=O)c1cccc(S(=O)(=O)N2CCC(C(=O)N(C)Cc3ccc(Cl)s3)CC2)c1	none (no result: GPR7 antagonist)
COC(=O)c1cc2c(c3c4cc(OC)ccc4n(S(=O)(=O)c4ccc(C)cc4)c13)C(=O)N(C)C2	none (no result: OX1R antag-1, GPR7 antagonist, CHO parental Ca, OX1R antag-2)
CN1C(=O)c2cccc3c(S(=O)(=O)Nc4ccccn4)ccc1c23	OX1R antag-2 68
CCOC(=O)Cn1c(=N)n(CCOc2ccc(Br)cc2)c2ccccc21	GPR7 antagonist 19
Cc1ccccc1S(=O)(=O)NC(=O)C1(C)CCN1C(=O)c1ccccc1CCc1ccccc1 (centres undefined)	none (no result: OX1R antag-1, GPR7 antagonist, CHO parental Ca, OX1R antag-2)
CCOc1cc(OCC)cc(C(=O)N2CCC[C@@H]2C(=O)N2CCC[C@@H]2C(=O)NCc2cccc(OC)c2)c1	none (no result: OX1R antag-1, GPR7 antagonist, CHO parental Ca, OX1R antag-2)
COc1ccc(CNCC(O)COc2ccc(C(C)(C)c3ccccc3)cc2)cc1 (centres undefined)	TAAR1 ag 41, CHO parental Ca 36
COc1cccc(CN(C)C(=O)Cn2cc(C)c(=O)[nH]c2=O)c1	none (no result: OX1R antag-1, GPR7 antagonist, CHO parental Ca, OX1R antag-2)
CCN1CCN(C2=C(NS(=O)(=O)c3ccccc3)C(=O)c3ccccc3C2=O)CC1	OX1R antag-2 74
c1csc(-c2cn3ccc4ccccc4c3n2)c1	OX1R antag-2 74
Cc1ccnc(NC(=O)c2cccc(NC(=O)c3ccc(Cl)cc3)c2)c1	none (no result: OX1R antag-1, GPR7 antagonist, CHO parental Ca, OX1R antag-2)
CCC1Oc2ccccc2N(CC(=O)NCCCN2CCN(c3ccc(OC)cc3)CC2)C1=O (centres undefined)	none
